Measurements published in ChEMBL document CHEMBL1154033, “Synthesis and enzymatic evaluation of novel partially fluorinated thiol dual ACE/NEP inhibitors” (Bioorg Med Chem Lett, 2009).

These compounds were tested against Angiotensin-converting enzyme (Homo sapiens, UniProt P12821) (assay: Inhibition of human recombinant ACE by fluorimetry).
Chain of Angiotensin-converting enzyme (P12821 whole entry): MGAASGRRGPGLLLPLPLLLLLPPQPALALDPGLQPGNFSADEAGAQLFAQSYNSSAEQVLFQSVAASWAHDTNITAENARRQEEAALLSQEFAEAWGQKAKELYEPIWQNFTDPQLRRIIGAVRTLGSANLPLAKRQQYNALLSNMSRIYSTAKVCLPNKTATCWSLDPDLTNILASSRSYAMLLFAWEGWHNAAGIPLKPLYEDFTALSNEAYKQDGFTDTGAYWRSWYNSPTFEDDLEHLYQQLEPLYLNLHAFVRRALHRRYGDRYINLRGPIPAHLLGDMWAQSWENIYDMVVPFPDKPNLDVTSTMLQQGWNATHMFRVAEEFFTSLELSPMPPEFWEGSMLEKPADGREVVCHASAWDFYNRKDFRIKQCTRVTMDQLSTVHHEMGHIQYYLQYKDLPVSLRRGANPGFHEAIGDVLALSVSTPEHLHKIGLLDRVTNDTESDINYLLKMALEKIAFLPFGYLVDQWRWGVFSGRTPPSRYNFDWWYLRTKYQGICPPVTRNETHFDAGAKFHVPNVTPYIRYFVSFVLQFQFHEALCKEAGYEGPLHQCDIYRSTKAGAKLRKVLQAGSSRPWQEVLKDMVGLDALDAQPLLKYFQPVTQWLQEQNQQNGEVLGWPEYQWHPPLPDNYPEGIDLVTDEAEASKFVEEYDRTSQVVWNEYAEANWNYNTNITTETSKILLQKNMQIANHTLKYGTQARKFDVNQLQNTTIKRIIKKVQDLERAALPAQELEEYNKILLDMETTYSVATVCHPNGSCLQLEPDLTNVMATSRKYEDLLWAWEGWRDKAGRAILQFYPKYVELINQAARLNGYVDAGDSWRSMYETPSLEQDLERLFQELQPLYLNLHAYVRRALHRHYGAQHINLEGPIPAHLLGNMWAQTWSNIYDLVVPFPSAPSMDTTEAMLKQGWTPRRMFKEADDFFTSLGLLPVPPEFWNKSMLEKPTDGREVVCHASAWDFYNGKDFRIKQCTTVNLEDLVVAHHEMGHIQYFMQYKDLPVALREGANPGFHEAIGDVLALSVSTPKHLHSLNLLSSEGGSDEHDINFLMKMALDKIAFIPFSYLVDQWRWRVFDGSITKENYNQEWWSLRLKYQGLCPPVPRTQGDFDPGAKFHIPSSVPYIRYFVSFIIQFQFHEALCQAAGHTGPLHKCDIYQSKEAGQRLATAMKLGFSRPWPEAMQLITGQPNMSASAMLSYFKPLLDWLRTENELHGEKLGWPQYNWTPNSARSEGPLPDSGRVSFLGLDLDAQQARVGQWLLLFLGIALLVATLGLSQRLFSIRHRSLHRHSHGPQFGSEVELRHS

SMILES	IC50 [nM]
O=C(CC(S)C(F)(F)F)NC(Cc1ccc(F)cc1)C(=O)O (stereo not drawn)	300
O=C(CC(S)C(F)(F)F)NC(Cc1c[nH]c2ccccc12)C(=O)O (stereo not drawn)	400
O=C(CC(S)C(F)(F)C(F)(F)F)NC(Cc1ccccc1)C(=O)O (stereo not drawn)	1010
O=C(CC(S)C(F)(F)F)NC(Cc1ccccc1)C(=O)NC(Cc1ccc(O)cc1)C(=O)O (stereo not drawn)	280
O=C(CC(S)C(F)(F)F)NC(Cc1ccccc1)C(=O)O (stereo not drawn)	830

The next lines start with the values.

IC50 [nM]	SMILES
> 10000	CC(C)CC(S)CC(=O)NC(Cc1ccccc1)C(=O)O (stereo not drawn)
160	O=C(CC(S)C(F)(F)F)NC(Cc1ccc(O)cc1)C(=O)O (stereo not drawn)

What follows are compounds tested against T1, Neprilysin (Sus scrofa, UniProt P19621) (assay: Inhibition of pig kidney NEP by fluorimetry).
T1 sequence (P19621 whole entry): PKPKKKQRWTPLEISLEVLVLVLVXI
Method in brief: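 Fluorescence was read at λex 340 nm and λem 530 nm. IC50 was derived from inhibition curves, and the assay was validated with a reference inhibitor IC50.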

SMILES	IC50 [nM]
O=C(CC(S)C(F)(F)F)NC(Cc1ccc(F)cc1)C(=O)O (stereo not drawn)	230
O=C(CC(S)C(F)(F)F)NC(Cc1c[nH]c2ccccc12)C(=O)O (stereo not drawn)	580
O=C(CC(S)C(F)(F)C(F)(F)F)NC(Cc1ccccc1)C(=O)O (stereo not drawn)	1150
O=C(CC(S)C(F)(F)F)NC(Cc1ccccc1)C(=O)NC(Cc1ccc(O)cc1)C(=O)O (stereo not drawn)	430
O=C(CC(S)C(F)(F)F)NC(Cc1ccccc1)C(=O)O (stereo not drawn)	300
O=C(O)CNC(=O)C(CS)Cc1ccccc1 (stereo not drawn) [THIORPHAN]	6.2

Continued, values first:

IC50 [nM]	SMILES
41	CC(C)CC(S)CC(=O)NC(Cc1ccccc1)C(=O)O (stereo not drawn)
50	CC(C)CC(S)CC(=O)NC(Cc1ccccc1)C(=O)NC(Cc1ccc(O)cc1)C(=O)O (stereo not drawn)
80	O=C(CC(S)C(F)(F)F)NC(Cc1ccc(O)cc1)C(=O)O (stereo not drawn)

These compounds were tested against T2, Endothelin-converting enzyme 1 (Homo sapiens, UniProt P42892) (assay: Inhibition of human recombinant ECE1 by fluorimetry).
T2 sequence (P42892 whole entry): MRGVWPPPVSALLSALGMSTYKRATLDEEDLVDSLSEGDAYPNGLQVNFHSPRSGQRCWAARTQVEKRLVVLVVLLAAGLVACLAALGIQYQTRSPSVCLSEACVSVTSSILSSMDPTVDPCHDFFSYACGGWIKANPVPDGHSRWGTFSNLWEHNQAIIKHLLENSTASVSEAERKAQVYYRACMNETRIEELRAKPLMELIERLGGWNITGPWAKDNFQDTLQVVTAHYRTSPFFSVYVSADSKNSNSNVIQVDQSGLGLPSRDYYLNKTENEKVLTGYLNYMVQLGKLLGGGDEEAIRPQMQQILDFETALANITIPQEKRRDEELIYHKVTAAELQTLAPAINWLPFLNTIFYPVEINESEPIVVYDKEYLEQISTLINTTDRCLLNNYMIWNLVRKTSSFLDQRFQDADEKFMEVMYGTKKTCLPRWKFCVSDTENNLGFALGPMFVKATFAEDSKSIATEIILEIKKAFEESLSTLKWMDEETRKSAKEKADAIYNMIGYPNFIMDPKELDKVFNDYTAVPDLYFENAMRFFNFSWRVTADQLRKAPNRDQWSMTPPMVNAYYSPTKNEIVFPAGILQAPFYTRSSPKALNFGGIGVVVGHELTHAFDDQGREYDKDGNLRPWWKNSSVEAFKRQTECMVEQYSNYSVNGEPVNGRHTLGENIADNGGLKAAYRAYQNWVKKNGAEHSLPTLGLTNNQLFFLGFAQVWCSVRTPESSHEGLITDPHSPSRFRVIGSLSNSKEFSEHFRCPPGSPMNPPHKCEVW

SMILES	IC50 [nM]
O=C(CC(S)C(F)(F)F)NC(Cc1ccc(F)cc1)C(=O)O (stereo not drawn)	> 10000
O=C(CC(S)C(F)(F)F)NC(Cc1c[nH]c2ccccc12)C(=O)O (stereo not drawn)	> 10000
O=C(CC(S)C(F)(F)C(F)(F)F)NC(Cc1ccccc1)C(=O)O (stereo not drawn)	2420
O=C(CC(S)C(F)(F)F)NC(Cc1ccccc1)C(=O)NC(Cc1ccc(O)cc1)C(=O)O (stereo not drawn)	> 10000
O=C(CC(S)C(F)(F)F)NC(Cc1ccccc1)C(=O)O (stereo not drawn)	> 10000

Now from value to compound:

IC50 [nM]	SMILES
> 10000	CC(C)CC(S)CC(=O)NC(Cc1ccccc1)C(=O)O (stereo not drawn)
> 10000	O=C(CC(S)C(F)(F)F)NC(Cc1ccc(O)cc1)C(=O)O (stereo not drawn)
